# From ChEMBL document CHEMBL4359877, “Identification of benzothiazinones containing an oxime functional moiety as new anti-tuberculosis agents” (Eur J Med Chem, 2019)
# How the values were obtained:
# [1] = Oral bioavailability in Sprague-Dawley rat at 50 mg/kg measured upto 24 hrs by HPLC analysis; assay type: ADME, organism-based; conditions: in vivo
# Procedure, shortened: (§1)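 SD rats, 180–220 g; single intravenous dose 2.5 mg/kg or oral doses of 25, 50 or 200 mg/kg, n = 6, half of each sex. Serum sampling, acetonitrile deproteinisation and HPLC quantification followed the mouse procedure. Parameters derived from concentration–time data; F% obtained from the oral and IV exposures.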
# [2] = AUC (0 to infinity) in Sprague-Dawley rat at 2.5 mg/kg, iv by HPLC analysis; assay type: ADME, organism-based; design: dose 2.5 mg/kg, route intravenous, time infinity; conditions: in vivo; procedure, shortened: as §1
# [3] = Cmax in Sprague-Dawley rat at 200 mg/kg, po measured upto 24 hrs by HPLC analysis; assay type: ADME, organism-based; design: dose 200 mg/kg, route oral; conditions: in vivo; procedure, shortened: as §1
# [4] = Acute toxicity in Sprague-Dawley rat assessed as death at 2 g/kg, po measured continuously for first 4 hrs followed by every 1 hr for next 24 hrs and subsequent 8 hrs interval for 7 days; assay type: organism-based; conditions: in vivo, 2000 mg/kg
# Procedure, shortened: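 SD rats, 180–220 g, randomised, ten per group, food withheld overnight. Single oral dose of 2 g/kg suspended in 5% CMC; controls given vehicle only. Watched continuously for 4 h, hourly for the next 24 h, then every 8 h through day 7 for deaths or changes. Read-out is survivors/total at 7 days.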
# [5] = target: Cytochrome P450 2C19 (Homo sapiens, UniProt P33261); test: Inhibition of CYP2C19 (unknown origin); assay type: ADME
# Cytochrome P450 2C19, sequence (P33261 whole entry): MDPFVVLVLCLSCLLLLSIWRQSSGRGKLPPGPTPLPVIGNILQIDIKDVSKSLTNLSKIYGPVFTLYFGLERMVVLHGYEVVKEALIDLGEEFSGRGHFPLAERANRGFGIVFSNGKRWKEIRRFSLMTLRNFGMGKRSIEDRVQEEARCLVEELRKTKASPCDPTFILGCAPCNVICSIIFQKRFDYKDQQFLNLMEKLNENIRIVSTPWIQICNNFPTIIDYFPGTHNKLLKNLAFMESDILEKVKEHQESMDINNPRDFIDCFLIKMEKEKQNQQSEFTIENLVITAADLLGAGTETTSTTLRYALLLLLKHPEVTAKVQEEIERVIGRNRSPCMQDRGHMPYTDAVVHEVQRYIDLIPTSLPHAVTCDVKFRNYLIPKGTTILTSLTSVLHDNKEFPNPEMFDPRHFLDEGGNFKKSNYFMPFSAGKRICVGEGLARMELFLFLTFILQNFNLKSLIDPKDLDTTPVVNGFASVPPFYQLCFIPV
# [6] = tested on: Mycobacterium tuberculosis; test: Antimycobacterial activity against Mycobacterium tuberculosis H37Rv ATCC 27294 assessed as reduction in bacterial cell growth incubated for 7 days by microplate alamar blue assay; assay type: functional; conditions: H37Rv ATCC 27294, 168 h
# Procedure, shortened: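 MABA: H37Rv or clinical MDR isolates (resistant to INH and RFP, Beijing Chest Hospital patients) grown to late log phase in 7H9 with glycerol, Tween 80 and ADC, washed, filtered and frozen. Two-fold compound dilutions with 2 × 10⁵ CFU per well, 37 °C; Alamar blue plus Tween 80 added on day 7, fluorescence (ex 530/em 590) read after 16–24 h. MIC = lowest concentration giving ≥90% fluorescence reduction versus mean of bacterium-only controls; RIF and INH as positive controls.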
# [7] = Half life in Sprague-Dawley rat at 2.5 mg/kg, iv measured upto 24 hrs by HPLC analysis; assay type: ADME, organism-based; conditions: in vivo; procedure, shortened: as §1
# [8] = tested on: Mycobacterium tuberculosis; test: Antimycobacterial activity against Mycobacterium tuberculosis H37Rv assessed as reduction in bacterial cell growth at 32 ug/ml by Low-oxygen recovery assay; assay type: functional
# [9] = Cytotoxicity against African green monkey Vero cells assessed as reduction in cell viability; assay type: cell-based; conditions: chlorocebus sabaeus
# [10] = tested on: Mycobacterium tuberculosis; test: Antituberculosis activity against Mycobacterium tuberculosis H37Rv infected in BALB/C mouse assessed as colony forming unit in lungs at 25 mg/kg, po administered once daily via gavage for 5 days per week for 3 weeks starting from 10 days post-infection (reference value: 6.44 +/- 0.34); assay type: functional
# [11] = AUC (0 to infinity) in Sprague-Dawley rat at 50 mg/kg, po by HPLC analysis; assay type: ADME, organism-based; design: dose 50 mg/kg, time infinity, route oral; conditions: in vivo; procedure, shortened: as §1
# [12] = Cmax in ICR mouse at 25 mg/kg, po measured upto 24 hrs by HPLC analysis; assay type: ADME, organism-based; design: dose 25 mg/kg, route oral; conditions: in vivo
# Procedure, shortened: (§2)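 Female SPF ICR mice, 18–22 g, fasted overnight, 3 per group; single oral dose 25 mg/kg as suspension in 0.5% CMC. Jugular vein blood drawn at 0.25, 0.5, 1, 2, 4, 6, 8 and 24 h; serum deproteinised with acetonitrile, dried, redissolved and quantified by HPLC. AUC, t1/2, Cmax and Tmax taken directly from concentration–time data.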
# [13] = Oral bioavailability in Sprague-Dawley rat at 25 mg/kg measured upto 24 hrs by HPLC analysis; assay type: ADME, organism-based; conditions: in vivo; procedure, shortened: as §1
# [14] = Half life in Sprague-Dawley rat at 50 mg/kg, po measured upto 24 hrs by HPLC analysis; assay type: ADME, organism-based; conditions: in vivo; procedure, shortened: as §1
# [15] = tested on: Mycobacterium tuberculosis; test: Antituberculosis activity against Mycobacterium tuberculosis H37Rv infected in BALB/C mouse assessed as reduction in log10CFU in lungs at 25 mg/kg, po administered once daily for 5 days per week for a total of 3 weeks started on day 10 post-infection; assay type: functional
# [16] = Oral bioavailability in Sprague-Dawley rat at 200 mg/kg measured upto 24 hrs by HPLC analysis; assay type: ADME, organism-based; conditions: in vivo; procedure, shortened: as §1
# [17] = Mutagenicity in Salmonella typhimurium TA100 in absence of S9 fraction by mini-Ames test; assay type: toxicity; conditions: salmonella enterica subsp. enterica serovar typhimurium
# [18] = Half life in Sprague-Dawley rat at 25 mg/kg, po measured upto 24 hrs by HPLC analysis; assay type: ADME, organism-based; conditions: in vivo; procedure, shortened: as §1
# [19] = Mutagenicity in Salmonella typhimurium TA100 in presence of S9 fraction by mini-Ames test; assay type: toxicity, subcellular; conditions: salmonella enterica subsp. enterica serovar typhimurium
# [20] = Tmax in Sprague-Dawley rat at 200 mg/kg, po measured upto 24 hrs by HPLC analysis; assay type: ADME, organism-based; conditions: in vivo; procedure, shortened: as §1
# [21] = Cmax in Sprague-Dawley rat at 25 mg/kg, po measured upto 24 hrs by HPLC analysis; assay type: ADME, organism-based; design: dose 25 mg/kg, route oral; conditions: in vivo; procedure, shortened: as §1
# [22] = target: T1, CYP1A2 (Homo sapiens, UniProt P05177); test: Inhibition of CYP1A2 (unknown origin); assay type: ADME
# T1 sequence (P05177 whole entry): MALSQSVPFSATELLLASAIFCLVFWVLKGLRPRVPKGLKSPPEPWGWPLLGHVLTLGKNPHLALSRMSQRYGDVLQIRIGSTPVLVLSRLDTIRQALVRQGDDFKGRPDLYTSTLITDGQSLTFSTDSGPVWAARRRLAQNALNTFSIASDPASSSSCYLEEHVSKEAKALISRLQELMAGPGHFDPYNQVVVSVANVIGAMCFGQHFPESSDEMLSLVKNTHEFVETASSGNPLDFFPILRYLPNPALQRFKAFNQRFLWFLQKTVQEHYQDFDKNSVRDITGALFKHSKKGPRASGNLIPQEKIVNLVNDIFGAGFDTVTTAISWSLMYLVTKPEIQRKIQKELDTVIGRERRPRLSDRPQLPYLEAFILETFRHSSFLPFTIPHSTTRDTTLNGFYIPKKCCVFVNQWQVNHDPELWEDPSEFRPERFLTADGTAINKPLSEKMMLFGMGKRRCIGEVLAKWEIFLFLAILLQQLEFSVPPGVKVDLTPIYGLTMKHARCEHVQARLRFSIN
# [23] = AUC (0 to infinity) in Sprague-Dawley rat at 200 mg/kg, po by HPLC analysis; assay type: ADME, organism-based; design: dose 200 mg/kg, route oral, time infinity; conditions: in vivo; procedure, shortened: as §1
# [24] = AUC (0 to infinity) in Sprague-Dawley rat at 25 mg/kg, po by HPLC analysis; assay type: ADME, organism-based; design: dose 25 mg/kg, route oral, time infinity; conditions: in vivo; procedure, shortened: as §1
# [25] = Cmax in Sprague-Dawley rat at 50 mg/kg, po measured upto 24 hrs by HPLC analysis; assay type: ADME, organism-based; design: dose 50 mg/kg, route oral; conditions: in vivo; procedure, shortened: as §1
# [26] = target: CYP2D6 (Homo sapiens, UniProt P10635); test: Inhibition of CYP2D6 (unknown origin); assay type: ADME
# CYP2D6, sequence (P10635 whole entry): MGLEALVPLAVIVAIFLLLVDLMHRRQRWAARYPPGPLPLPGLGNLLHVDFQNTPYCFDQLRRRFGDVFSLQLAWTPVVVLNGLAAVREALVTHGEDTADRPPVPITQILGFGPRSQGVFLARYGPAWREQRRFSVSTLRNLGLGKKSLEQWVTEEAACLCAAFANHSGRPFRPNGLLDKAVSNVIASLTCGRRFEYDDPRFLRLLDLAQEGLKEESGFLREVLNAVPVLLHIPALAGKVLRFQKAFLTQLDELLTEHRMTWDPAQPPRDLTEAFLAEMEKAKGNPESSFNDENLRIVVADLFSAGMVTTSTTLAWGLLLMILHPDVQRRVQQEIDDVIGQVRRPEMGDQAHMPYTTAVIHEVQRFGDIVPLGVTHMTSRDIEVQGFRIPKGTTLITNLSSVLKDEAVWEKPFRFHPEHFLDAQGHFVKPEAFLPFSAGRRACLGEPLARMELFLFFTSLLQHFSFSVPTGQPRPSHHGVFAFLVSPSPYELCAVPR
# [27] = Mutagenicity in Salmonella typhimurium TA102 in presence of S9 fraction by mini-Ames test; assay type: toxicity, subcellular; conditions: salmonella enterica subsp. enterica serovar typhimurium
# [28] = AUC (0 to infinity) in ICR mouse at 25 mg/kg, po measured upto 24 hrs by HPLC analysis; assay type: ADME, organism-based; design: dose 25 mg/kg, time infinity, route oral; conditions: in vivo; procedure, shortened: as §2
# [29] = tested on: Mycobacterium tuberculosis; test: Antimycobacterial activity against Mycobacterium tuberculosis H37Rv assessed as reduction in bacterial cell growth by Low-oxygen recovery assay; assay type: functional
# [30] = Half life in ICR mouse at 25 mg/kg, po measured upto 24 hrs by HPLC analysis; assay type: ADME, organism-based; conditions: in vivo; procedure, shortened: as §2
# [31] = Tmax in ICR mouse at 25 mg/kg, po measured upto 24 hrs by HPLC analysis; assay type: ADME, organism-based; conditions: in vivo; procedure, shortened: as §2
# [32] = Tmax in Sprague-Dawley rat at 50 mg/kg, po measured upto 24 hrs by HPLC analysis; assay type: ADME, organism-based; conditions: in vivo; procedure, shortened: as §1
# [33] = target: CYP2C9 (Homo sapiens, UniProt P11712); test: Inhibition of CYP2C9 (unknown origin); assay type: ADME
# CYP2C9, sequence (P11712 whole entry): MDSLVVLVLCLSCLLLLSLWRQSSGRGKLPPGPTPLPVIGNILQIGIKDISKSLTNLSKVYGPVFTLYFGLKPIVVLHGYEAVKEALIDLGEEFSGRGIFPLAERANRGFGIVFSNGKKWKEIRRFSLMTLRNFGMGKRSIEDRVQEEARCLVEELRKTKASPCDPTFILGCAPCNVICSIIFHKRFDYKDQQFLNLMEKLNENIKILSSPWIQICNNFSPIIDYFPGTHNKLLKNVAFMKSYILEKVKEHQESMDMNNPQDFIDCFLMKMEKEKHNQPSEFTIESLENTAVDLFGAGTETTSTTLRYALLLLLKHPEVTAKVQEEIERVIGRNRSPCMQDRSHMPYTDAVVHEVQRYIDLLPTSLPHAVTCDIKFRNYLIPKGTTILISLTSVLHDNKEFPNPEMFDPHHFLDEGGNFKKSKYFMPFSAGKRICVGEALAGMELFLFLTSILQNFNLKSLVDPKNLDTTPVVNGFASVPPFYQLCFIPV
# [34] = Tmax in Sprague-Dawley rat at 25 mg/kg, po measured upto 24 hrs by HPLC analysis; assay type: ADME, organism-based; conditions: in vivo; procedure, shortened: as §1
# [35] = target: CYP3A4 (Homo sapiens, UniProt P08684); test: Inhibition of CYP3A4 (unknown origin); assay type: ADME
# CYP3A4, sequence (P08684 whole entry): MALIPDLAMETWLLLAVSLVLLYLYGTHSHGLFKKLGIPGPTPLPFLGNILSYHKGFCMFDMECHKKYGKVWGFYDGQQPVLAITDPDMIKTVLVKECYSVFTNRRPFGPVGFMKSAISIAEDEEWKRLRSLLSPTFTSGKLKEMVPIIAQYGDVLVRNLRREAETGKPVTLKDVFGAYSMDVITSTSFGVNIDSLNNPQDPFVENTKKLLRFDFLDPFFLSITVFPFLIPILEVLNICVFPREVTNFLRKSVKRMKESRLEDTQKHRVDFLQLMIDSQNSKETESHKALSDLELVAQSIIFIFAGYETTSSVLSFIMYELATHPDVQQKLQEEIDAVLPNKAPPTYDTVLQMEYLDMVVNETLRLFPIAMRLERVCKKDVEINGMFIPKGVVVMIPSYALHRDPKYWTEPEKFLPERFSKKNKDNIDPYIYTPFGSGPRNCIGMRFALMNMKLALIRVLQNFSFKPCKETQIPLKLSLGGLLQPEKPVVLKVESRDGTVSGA
# [36] = MRT in ICR mouse at 25 mg/kg, po measured upto 24 hrs by HPLC analysis; assay type: ADME, organism-based; conditions: in vivo; procedure, shortened: as §2
# [37] = Cmax in Sprague-Dawley rat at 2.5 mg/kg, iv measured upto 24 hrs by HPLC analysis; assay type: ADME, organism-based; design: dose 2.5 mg/kg, route intravenous; conditions: in vivo; procedure, shortened: as §1
# [38] = Mutagenicity in Salmonella typhimurium TA102 in absence of S9 fraction by mini-Ames test; assay type: toxicity; conditions: salmonella enterica subsp. enterica serovar typhimurium
# [39] = Half life in Sprague-Dawley rat at 200 mg/kg, po measured upto 24 hrs by HPLC analysis; assay type: ADME, organism-based; conditions: in vivo; procedure, shortened: as §1
smiles,measurement,setting,value
CON=C1CCC(CN2CCN(c3nc(=O)c4cc(C(F)(F)F)cc([N+](=O)[O-])c4s3)CC2)CC1 (stereo not given),bioavailability,[1],40.4%
same,AUC(0-inf),[2],5720 ng·h/mL
same,Cmax,[3],18200 ng/mL
same,Activity,[4],Non-Toxic
same,IC50,[5],7.8 µM
same,MIC90,[6],< 0.016 µg/mL
same,half-life,[7],1.77 h
same,inhibition at 32 µg/mL,[8],86%
same,CC50,[9],> 64 µg/mL
same,Activity,[10],2.4 log10CFU
same,AUC(0-inf),[11],45900 ng·h/mL
same,Cmax,[12],8570 ng/mL
same,bioavailability,[13],46.1%
same,half-life,[14],4.13 h
same,Activity,[15],4.04 log10CFU
same,bioavailability,[16],30.3%
same,Activity,[17],Non-Toxic
same,half-life,[18],3.2 h
same,Activity,[19],Non-Toxic
same,Tmax,[20],2.83 h
same,Cmax,[21],6230 ng/mL
same,IC50,[22],> 10 µM
same,AUC(0-inf),[23],128000 ng·h/mL
same,AUC(0-inf),[24],26800 ng·h/mL
same,Cmax,[25],10100 ng/mL
same,IC50,[26],> 10 µM
same,Activity,[27],Non-Toxic
same,AUC(0-inf),[28],27500 ng·h/mL
same,MIC,[29],> 32 µg/mL
same,half-life,[30],1.65 h
same,Tmax,[31],0.25 h
same,Tmax,[32],1.67 h
same,IC50,[33],> 10 µM
same,Tmax,[34],1.25 h
same,IC50,[35],> 10 µM
same,MRT,[36],2.46 h
same,Cmax,[37],2590 ng/mL
same,Activity,[38],Non-Toxic
same,half-life,[39],6.73 h
CCON=C1CCC(CN2C(C)CN(c3nc(=O)c4cc(C(F)(F)F)cc([N+](=O)[O-])c4s3)CC2C)CC1 (stereo not given),MIC90,[6],< 0.016 µg/mL
same,CC50,[9],60.5 µg/mL
CCON=C1CC(CN2CCN(c3nc(=O)c4cc(C(F)(F)F)cc([N+](=O)[O-])c4s3)CC2)C1 (stereo not given),MIC90,[6],< 0.016 µg/mL
same,CC50,[9],> 64 µg/mL
CCON=C1CCC(CN2CCN(c3nc(=O)c4cc(C(F)(F)F)cc([N+](=O)[O-])c4s3)CC2C)CC1 (stereo not given),MIC90,[6],< 0.016 µg/mL
same,CC50,[9],> 64 µg/mL
